High-throughput results: PubChem, several laboratories
This is a sample that favours compounds with a hit; in the whole collection about 11% have one here.
L major viab: Leishmania major promastigote growth inhibition, primary screen; Leishmania major promastigotes, resazurin fluorescence viability; inhibition, % at 10 µM; hit rate 9% among 200,000; AID 1063, 2008;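 note: promastigotes grown with compound for 44 hours at 28 °C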
G6PDH CS: L. mesenteroides G6PDH inhibitors, counter-screen for G6PDH-coupled screening assays, biochemical, Leuconostoc mesenteroides enzyme; AID 1020, 2008; hit rate 0.12% among 200,000; Purified L. mesenteroides G6PDH, diaphorase/resazurin coupled fluorescence, 45 min; inhibition, % at 5 µM
Diaph inh CS: diaphorase inhibitors and chemical oxidizers, primary screen, counter-screen for diaphorase-coupled primary assays, biochemical, uHTS, resorufin fluorescence. diaphorase resazurin-to-resorufin fluorescence, NADH, 16 min; bacterial (C. kluyveri) enzyme, not human. AID 1217, 2008. inhibition, % at 20 µM. hit rate 0.69% among 190,000;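 active = primary screen inhibition at 20 µM above a set limit, cut at about 50% in these data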;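 note: plate controls were DMSO with full reaction for no effect and wells lacking NADH for full effect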
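Test system: diaphorase enzyme from Clostridium kluyveri; amount: diaphorase at 0.14 U/mL in enzyme working solution; detection: fluorescence of resorufin formed from resazurin, Ex 544/Em 590 nm; times: reaction incubation of 16 min at room temperature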
WT yeast gro inh: growth inhibition of WT strain, primary screen, mitochondrial fusion inhibitor project, WT and mutant strains, chemical genetic | mitochondrial fusion phenotypic screen | inhibition, % at 10 µM | hit rate 2.1% among 190,000 | AID 1362, 2008; in the data active = inhibition above about 58%; tested in S. cerevisiae
Diaphorase act: compounds boosting diaphorase resazurin reduction – biochemical, uHTS, resorufin fluorescence, counter-screen for diaphorase-coupled primary assays, primary screen. Diaphorase/resazurin coupled assay, 16 min; active compounds read high; 1 = vehicle wells, 0 = NADH-free wells. activation factor at 20 µM. hit rate 0.005% among 190,000. AID 1229, 2008;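 active = diaphorase activity raised at least twofold by the compound at 20 µM; inactive = activation factor below 2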
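Assay system: bacterial diaphorase enzyme (C. kluyveri) / Input: enzyme 0.07 U/mL final / Medium: 50 mM HEPES pH 7.4 with 4.542 mM MgCl2, 0.005% Tween 20 / Doses: single compound dose of 20 µM, 1% DMSO final / Incubation: 16 min enzyme reaction, ambient temperature / Signal: fluorescence, excitation 544 nm and emission 590 nm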
* marks the source's active call; other numbers are inactive results; . = no result shown. Cut-off read from the data, not from the text of the source, unless noted: active = inhibition above about 50%; inactive = the rest.

SMILES | L major viab | G6PDH CS | Diaph inh CS | WT yeast gro inh | Diaphorase act
CSc1ccc(C(=O)C2CCCN(Cc3cccnc3)C2)cc1 (stereo unspecified) | 85.1* | 14.8 | 16.7 | -3.7 | 0.8
COc1cccc(C(=O)C2CCCN(C3CCOCC3)C2)c1 (stereo unspecified) | 88.2* | 15.8 | 22.4 | -15.1 | 0.8
O=C(Nc1ccc(Cl)cc1)O/N=C(\c1ccccc1)c1ccccn1 | -7.9 | 2.8 | 4.9 | -6.8 | 1
CC(C)CN(CC(C)C)c1ccc(C=C2C(=O)NC(=S)NC2=O)cc1[N+](=O)[O-] | 81.3* | 1.8 | 14.1 | -13.0 | 0.9
O=C(c1ccc(Cl)cc1)C1CCCN(Cc2ccon2)C1 (stereo unspecified) | -9.2 | 11.0 | 10.6 | -3.4 | 0.9
Fc1cccc(C2NCCc3[nH]cnc32)c1 (stereo unspecified) | -3.3 | -1.2 | -4.4 | 21.2 | 1
CC(=O)N1CCC(N2CCCC(C(=O)c3cccc(Cl)c3)C2)CC1 (stereo unspecified) | 92.2* | -0.6 | . | 7.4 | .
Clc1ccccc1CNC1CN2CCC1CC2 (stereo unspecified) | 11.5 | 5.3 | -9.1 | -7.3 | 1.1
C=CCn1c(O)c(C=Nc2ccc(OC)cc2C)c(=O)[nH]c1=O | 0.1 | -5.9 | 5.1 | 1.8 | 0.9
COc1ccc(C(=O)C2CCCN(C3CSCCSC3)C2)c(OC)c1 (stereo unspecified) | 20.9 | 8.0 | 10.6 | 19.9 | 0.9
CCCCCCCSc1cc(OC)c(CCN(C)C)cc1OC | 100.4* | 5.4 | -23.5 | 14.1 | 1.2
CC1(C)C2CC=C(CN3CCC(O)CC3)C1C2 (stereo unspecified) | 63.5* | 9.9 | 12.5 | -9.8 | 0.9
Cc1ccc(NC2=NCCCS2)c(C)c1C | 21.6 | 8.8 | 13.9 | 5.9 | 0.9
Cc1ccc(-c2nc(N(C)C3CCN(C)CC3)c3ccccc3n2)cc1 | 99.0* | -3.4 | -14.9 | 38.3 | 1.1
COc1cc2c(cc1OC)CN(c1ccc([N+](=O)[O-])c(C(F)(F)F)c1)CC2 | 66.0* | -20.5 | 2.3 | 12.9 | 1
CCCCn1c(=O)c(C(=O)Nc2ccccc2S(N)(=O)=O)c(O)c2ccccc21 | -5.8 | 17.2 | 27.1 | 66.6* | 0.7
CC(C)(C)c1ccc(C(=O)C2CCCN(Cc3ccon3)C2)cc1 (stereo unspecified) | 80.1* | -0.2 | 15.5 | 12.9 | 0.8
O=C(CNC1CCCC1)Nc1ccc(N2CCCCCC2)cc1 | 85.0* | 3.6 | 0.5 | -3.0 | 1
CN1CCN(c2ccc(N)cc2Cl)CC1 | -4.2 | 10.4 | -13.3 | 6.0 | 1.1
Oc1ccc2ccccc2c1CN1CC=C(c2ccccc2)CC1 | 3.6 | 9.3 | 34.1 | -8.2 | 0.7
O=C(c1ccc(N2CC3CC(C2)c2cccc(=O)n2C3)c([N+](=O)[O-])c1)N1CCCC1 (stereo unspecified) | -2.6 | 0.0 | 4.7 | -6.4 | 1
Cn1cc(NC(=O)CCl)cn1 | 1.0 | 0.5 | 4.7 | -13.7 | 1
CC(C)c1ccc(N2C(=O)NC(=O)/C(=C/c3cnc(-c4ccccc4)nc3)C2=O)cc1 | -4.6 | 3.2 | 9.1 | 3.2 | 0.9
O=C(N/N=C/c1c(O)n(C2CC2)c(=S)[nH]c1=O)c1ccccc1O | -13.4 | 17.1 | 65.7* | -11.0 | 0.3
O=C(c1ccc(-c2ccccc2)cc1)C1CCCN(Cc2ccn[nH]2)C1 (stereo unspecified) | 98.5* | 20.7 | 2.0 | 1.3 | 1
SMILES | L major viab | G6PDH CS | Diaph inh CS | WT yeast gro inh | Diaphorase act
O=C1NC(=O)C(=Cc2ccc(OCCOc3ccc([N+](=O)[O-])cc3)cc2)C(=O)N1 | 4.0 | -3.3 | 13.3 | -9.6 | 0.9
O=c1c2ccccc2nc(Cc2ccccc2)n1-c1ccc(O)cc1 | 13.0 | 2.2 | 0.4 | -1.1 | 1
CCCCn1c(=O)c(C(=O)Nc2ccccc2)c(O)c2ccccc21 | 3.6 | 8.8 | . | 33.7 | .
O=C(CCC(=O)N1CCC2(CC1)OCCO2)Nc1nnc(C(F)(F)F)s1 | -1.9 | 2.2 | 13.6 | -19.7 | 0.9
CN1CC2([N+](=O)[O-])CC=C(Cl)C([N+](=O)[O-])(C1)C2 (stereo unspecified) | -7.7 | -1.3 | 4.0 | -1.0 | 1
Cc1cc(N2C(=O)C3CCCN3C2c2ccccc2)no1 (stereo unspecified) | -6.4 | 8.9 | -14.8 | -4.6 | 1.1
Cc1cccc(OP(=O)(NCc2ccccc2)Oc2cccc(C)c2)c1 | 7.5 | -14.4 | 19.1 | 68.6* | 0.8
Nc1c(C(=O)OCC2CCCO2)c2nc3ccccc3nc2n1Cc1cccs1 (stereo unspecified) | 95.3* | 27.8 | 31.2 | 20.8 | 0.7
C=CCOC(=O)C1=C(C)OC(N)=C(C#N)C12C(=O)N(CN1CCOCC1)c1ccccc12 (stereo unspecified) | 13.8 | 17.9 | 8.0 | 4.9 | 0.9
CC1CCCCN1C(=O)c1ccc(N2CC3CC(C2)c2cccc(=O)n2C3)c([N+](=O)[O-])c1 (stereo unspecified) | 64.6* | 0.6 | 4.9 | -17.0 | 1
O=S1(=O)CC2(N3CCOCC3)CCCCC21 (stereo unspecified) | -7.1 | -10.0 | -4.4 | -7.7 | 1
COC(=O)C(O)(c1c(C)[nH]c2ccccc12)C(F)(F)F (stereo unspecified) | -2.7 | 5.5 | 12.1 | 1.0 | 0.9
OC(c1cccc(Cl)c1)(c1cccc(Cl)c1)C1CN2CCC1CC2 (stereo unspecified) | 99.6* | 9.3 | -36.6 | -15.8 | 1.4
CCc1ccc(N2C(=O)NC(=O)/C(=C\c3cccn3CCOc3ccc(C(C)C)cc3)C2=O)cc1 | 94.8* | 4.6 | -4.0 | -8.3 | 1
CC1(C)CC(=O)C=C(NCCN2CCN(C(=O)Cc3ccc(Cl)cc3)CC2)C1 | -3.9 | 4.5 | 20.7 | -13.2 | 0.8
CCN1CCN(c2cc(N3CCCC3)c([N+](=O)[O-])cc2F)CC1 | 99.1* | 13.7 | 10.3 | 18.3 | 0.9
c1csc(CN2CCNCC2)c1 | -4.5 | 5.9 | 13.8 | -9.8 | 0.9
CN(C(=O)Oc1ccc(Cl)c2cccnc12)c1ccccc1 | 53.5* | 0.2 | 10.7 | -9.4 | 0.9
O=C(N/N=C\C1C(=O)NC(=S)N(c2ccccc2)C1=O)c1ccc(O)cc1 (stereo unspecified) | -10.5 | 21.0 | 65.2* | -9.6 | 0.3
O=C(NC1CN2CCC1CC2)c1cc(Cl)c([N+](=O)[O-])c2nc[nH]c12 (stereo unspecified) | 36.0 | 0.2 | 8.3 | -2.7 | 0.9
CC(C)CNC(=O)c1c(N)n(Cc2ccco2)c2nc3ccccc3nc12 | 5.5 | 6.2 | 30.7 | 30.7 | 0.7
NC(=O)CN1CC(c2ccccc2)CC1=O (stereo unspecified) | 5.0 | 1.4 | 6.9 | 9.8 | 0.9
